The list is not random: actives were taken first. Their share in the collection is about 3.5%.
RGS4 pot: RGS4 potentiation or activation | 0.92% of 310,000 active | B-score at 10 µM | HEK293 M3R/inducible RGS4, carbachol calcium flux Fluo4; hits give low values;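 active = B-score of the integrated calcium signal more than 4 SD below the library mean, with starting fluorescence not abnormally high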;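 note: negative B-score means reduced calcium response which marks RGS4 activation or potentiation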
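Also added: carbachol at ECmax as muscarinic agonist stimulus; Assay system: HEK293 cells with stable M3R and inducible RGS4; Timing: overnight RGS4 induction, 30 min dye load 37 °C, 20 min compound RT; Measured by: Fluo4-AM (2 µM) calcium-flux fluorescence, kinetic read.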
MrgX1 allo act: human MrgX1 positive allosteric modulation, primary screen | Q96LB2 | MrgX1-HEK293, Fluo-4 calcium flux, FDSS; hits give high values | B-score at 10 µM | 0.63% of 310,000 active | AID 588675;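 active = plate-corrected calcium response at least 3 library SD above typical, normal starting fluorescence, not activating the receptor alone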;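 note: compound read alongside a low EC10 to EC30 dose of BAM8-22 agonist; peak minus trough fluorescence over baseline measured at the second addition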
Target sequence (Q96LB2 whole entry, looked up): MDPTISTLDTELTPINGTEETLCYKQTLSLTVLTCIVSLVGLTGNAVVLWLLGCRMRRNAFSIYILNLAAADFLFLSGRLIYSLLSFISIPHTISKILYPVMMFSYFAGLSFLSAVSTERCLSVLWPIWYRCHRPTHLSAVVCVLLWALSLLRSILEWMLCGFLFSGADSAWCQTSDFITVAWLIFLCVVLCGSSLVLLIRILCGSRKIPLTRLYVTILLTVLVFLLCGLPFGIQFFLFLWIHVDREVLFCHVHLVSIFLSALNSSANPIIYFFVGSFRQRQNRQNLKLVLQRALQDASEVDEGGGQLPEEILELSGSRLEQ
MrgX1 ag: activates human MrgX1 receptor signaling | MrgX1-HEK293 cells, Fluo-4 calcium fluorescence, agonist mode; hits give high values | 0.44% of 310,000 active | B-score at 10 µM | AID 588627;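 active = calcium response B-score plate-corrected fluorescence ratio at least 3 library SD, with starting fluorescence B-score inside 5 SD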
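Material – MrgX1-expressing HEK293 cells · Input – 15,000 cells seeded per well · Dosing – compound as first of three additions · Times – overnight seeding, then 1 h dark dye loading · Measured by – kinetic Fluo-4 NW fluorescence of intracellular calcium · Read-out – B-scored fluorescence response ratio · Benchmarks – positive and negative control wells on each plate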
MrgX1 antagonist: human MrgX1 receptor antagonism, primary screen; Q96LB2; MRGX1-HEK293 calcium flux, Fluo-4, BAM8-22 antagonism; hits give low values; B-score at 10 µM; 1.3% of 310,000 active;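 active = calcium-response B-score plate-corrected more than 3 library SD below zero, starting fluorescence within 5 deviations, no agonist response on first addition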;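 note: peak minus trough fluorescence over baseline after final BAM8-22 challenge near maximal dose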
RGS4 block: human RGS4 inhibition; P49798; HEK293 M3R/RGS4 inducible, Fluo-4 calcium flux; hits give high values; triggered by carbachol at its EC20; B-score at 10 µM; 0.45% of 310,000 active;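 active = B-score, a plate-corrected calcium signal, over three deviations above library mean, with baseline fluorescence within five deviations of library mean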;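 note: RGS4 expression induced by doxycycline in cells with stable M3 receptor; B-score is computed from the integrated fluorescence ratio over baseline after carbachol; higher B-score means a larger calcium signal and so more RGS4 inhibition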
Target sequence (P49798 whole entry, looked up): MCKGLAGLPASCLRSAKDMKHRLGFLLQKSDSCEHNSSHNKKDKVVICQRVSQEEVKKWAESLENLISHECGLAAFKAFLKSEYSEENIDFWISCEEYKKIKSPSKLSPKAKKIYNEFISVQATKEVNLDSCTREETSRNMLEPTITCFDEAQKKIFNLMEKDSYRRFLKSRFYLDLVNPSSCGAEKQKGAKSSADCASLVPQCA
RGS4 activ val: RGS4 activation, validation assay. shares compounds with RGS4 pot. HEK293 M3R/RGS4 inducible, carbachol calcium flux Fluo4. inhibition, % at 10 µM. 89% of 1,100 active. AID 602282;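 active = inhibition above 3 SD of the buffer control wells, cut at about 41% in these data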;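 note: signal is the integrated peak-minus-minimum Fluo4 fluorescence over baseline ratio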
M3R Ca counter: activity in cells without induced RGS4 expression; shares compounds with RGS4 pot; HEK293 M3R non-induced RGS4, Fluo4 calcium flux; after carbachol challenge at its EC90; inhibition, % at 10 µM; 82% of 1,100 active;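 active = inhibition exceeding 3 SD of buffer-only control wells, cut at about 26% in these data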;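 note: percent drop in integrated peak-minus-baseline over baseline Fluo4 ratio after carbachol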
An asterisk follows results filed as active; i = inactive; . = no result given.

SMILES	RGS4 pot	MrgX1 allo act	MrgX1 ag	MrgX1 antagonist	RGS4 block	RGS4 activ val	M3R Ca counter
CCN(CC)c1ccc(-c2nc3cnccn3c2NC2CCCC2)cc1	-7.9*	i	i	i	i	54*	0
O=C(/C=C/c1ccccn1)c1ccc(Br)cc1O	.	i	i	i	.	.	.
Cc1ccc(OCC(O)Cn2c3ccccc3c3ccccc32)cc1 (centres undefined)	i	i	i	i	i	.	.
CN(CC(=O)Nc1ccc(OC(F)(F)F)cc1)S(=O)(=O)c1cnc[nH]1	i	i	i	i	i	.	.
Cc1cc(S(=O)(=O)NCCC2=CCCCC2)ccc1Br	-9.6*	i	i	i	i	92*	83*
O=C(O)c1ccc(N/N=C/c2ccc(OC(=O)c3ccccc3Cl)cc2)cc1	-14*	i	i	i	i	0	0
Cc1sc2ncnc(SCC(=O)NC3CC3)c2c1C	i	i	i	i	i	.	.
Cc1cc(OCC(=O)Nc2ccc(S(=O)(=O)N3CCN(C)CC3)cc2)ccc1Cl	-8.3*	i	i	i	i	0	0
CCOC(=O)c1cnc2ccccc2c1NCc1ccco1	-9.7*	i	i	i	i	94*	92*
COCCn1c(-c2ccccc2)cnc1SCC(=O)Nc1cccc2ccccc12	i	i	i	i	i	.	.
O=C(Nc1ccc(-c2cccc(F)c2)cc1)C1CCCN(Cc2ccccn2)C1 (centres undefined)	-8.1*	i	i	i	i	50*	29*
COc1ccc(-c2cc(C(=O)N3CCN(c4ccccc4O)CC3)c3ccccc3n2)cc1OC	-7.7*	i	i	i	i	92*	82*
CC(C)(C)C(=O)Nc1cccc(OC(F)(F)C(F)Cl)c1 (centres undefined)	i	i	i	i	i	.	.
CCCCCNCc1ccc(Cl)cc1	i	i	i	i	i	.	.
Cc1c(C)n(Cc2ccccc2)c2ncnc(NCCCN(C)C)c12	-9.4*	i	i	i	i	70*	84*
COC(=O)c1cc(NC(=O)CSc2nnc(N)s2)ccc1Cl	-14*	i	i	i	i	0	0
O=C(CCC1CCCN(C2C3CC4CC(C3)CC2C4)C1)NCc1ccc(F)c(F)c1 (centres undefined)	-7.7*	i	i	i	i	81*	45*
Cc1ccc(S(=O)(=O)n2c(N)nc3ccccc32)cc1	-7.8*	i	i	i	i	92*	96*
CCCc1ccc(-c2cc(C(=O)N3CCN(c4ccccn4)CC3)c3ccccc3n2)cc1	-12*	i	i	i	i	52*	0
Cc1ccc(C(=O)CCS(=O)(=O)c2ccc(Br)cc2)cc1	i	i	i	i	i	.	.
COCCNC(=O)c1cc(S(=O)(=O)N2CCOCC2)ccc1SCc1cccc(OC)c1OC	i	i	i	i	i	.	.
Cc1cnc(NC(=O)c2ccc(-c3nc4ccccc4s3)o2)s1	-9.7*	i	i	i	i	79*	32*
CCOc1cc(C)c(C(C)C)cc1S(=O)(=O)N1CCOCC1	i	i	i	i	i	.	.
CCOC(=O)c1sc2nc(C)nc(NCc3ccc(Cl)cc3)c2c1C	-7.8*	i	i	i	i	90*	42*
O=c1c2c(nc3n1CCCCC3)-c1ccccc1CC21CCCCC1	-16*	i	i	i	i	90*	79*
SMILES	RGS4 pot	MrgX1 allo act	MrgX1 ag	MrgX1 antagonist	RGS4 block	RGS4 activ val	M3R Ca counter
CCOc1ccccc1N1CC(C(=O)Nc2cc(Cl)ccc2-n2cncn2)CC1=O (centres undefined)	i	i	i	i	i	.	.
O=[n+]1cc(-c2ccc(Cl)cc2)n([O-])c2c1CCC2	i	i	i	i	i	.	.
Cn1cccc1C(=O)OCC(=O)N1CC(=O)Nc2ccccc21	i	i	i	i	i	.	.
CC(C)(C)c1cc(C(=O)NCc2cc(F)cc3c2OCOC3)n(Cc2ccccc2)n1	-8.4*	i	i	i	i	92*	56*
CC(C)CCn1c(O)c(N=NC(=O)Cn2ccc(C(F)(F)F)n2)c2ccccc21	-15*	i	i	i	i	44*	84*
COc1cccc(CN2C(=O)NC3(CCCCCC3)C2=O)c1	i	i	i	i	i	.	.
Cc1cc2c(s1)Nc1ccccc1N=C2N1CCN(C)CC1	-9.5*	i	i	i	i	91*	85*
Cc1ccc(NC(=O)CN(C)CC(=O)Nc2c(C)cccc2C)c(Br)c1	i	i	i	i	i	.	.
CC1CCC(NC(=O)c2ccc3c(c2)S(=O)(=O)c2ccccc2C3=O)CC1 (centres undefined)	i	i	i	i	i	.	.
O=C(COC(=O)c1cccc(S(=O)(=O)NCc2ccccc2)c1)c1ccccc1	i	i	i	i	i	.	.
COc1cc(C)c(C(C)C)cc1S(=O)(=O)N1CCOCC1	-8.8*	i	i	i	i	0	0
CCCc1cc(-c2n[nH]c(=S)n2CC)cs1	i	i	i	i	i	.	.

Screening data: PubChem BioAssay, Johns Hopkins Ion Channel Center
